Assay results reported in ChEMBL document CHEMBL1145983, “Novel indolyl aryl sulfones active against HIV-1 carrying NNRTI resistance mutations: synthesis and SAR studies” (J Med Chem, 2003).

Key:
[1] = tested on: C8166; test: Anti-HIV activity to reduce the amount of p24 in WT IIIB infected C8166 cells; assay type: functional, cell-based; details: Homo sapiens
Outline: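 HIV-1 IIIB came from supernatants of persistently infected H9/IIIB cells; stock 4.5 × 10^6 CCID50/mL. Acutely infected C8166 cells (1 × 10^4/well) were incubated at 37 °C with or without compound dilutions. p24 was measured by immunoenzymatic kit. Value is the concentration reducing p24 by 90%; mean of three experiments.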

[2] = tested on: Human immunodeficiency virus 1; test: Selectivity ratio of CC50/EC50; assay type: functional
Outline: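 Ratio of CC50 (MTT viability of mock-infected MT-4 cells) to EC50 (MTT-based 50% protection of HIV-1-infected MT-4 cells from cytopathicity), both determined in parallel.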

[3] = tested on: MT4; test: Anti-HIV activity to protect MT-4 cells from HIV-1 induced cytopathogenicity by MTT method Y181C; assay type: functional, cell-based; details: Homo sapiens
Outline: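 Acutely infected MT-4 cells (1 × 10^4/well) exposed to serial compound dilutions, then HIV-1 (wt IIIB from H9/IIIB supernatant, or Y181C mutant NIH N119) at inoculum giving full cytopathicity by day 4; 37 °C incubation; viability read by MTT. EC50 = µM giving 50% protection from virus-induced cytopathicity; mean ± SE of three experiments.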

[4] = tested on: MT-4 (Homo sapiens); test: Anti-HIV activity to protect MT-4 cells from cytopathogenicity induced by HIV-1 K103N-Y181C (MTT method)
[5] = tested on: C8166; test: Anti-HIV activity to reduce the amount of p24 in C8166 cells infected with efavirenz resistance strain K103R, V179D, and P225H.; assay type: functional, cell-based, Homo sapiens
Outline: (§1)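 Efavirenz-resistant K103R-V179D-P225H virus came from IIIB passaged in C8166 cells with efavirenz (up to 2 µM); stock 3.0 × 10^5 CCID50/mL. Acutely infected C8166 cells (1 × 10^4/well) were incubated at 37 °C with or without compound dilutions. p24 was measured by immunoenzymatic kit. Value is the concentration giving 90% p24 reduction; mean of three experiments.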

[6] = tested on: Human immunodeficiency virus 1; test: Anti-HIV activity protecting MT-4 cells from HIV-1 induced cytopathogenicity; assay type: functional, organism-based; details: Human immunodeficiency virus 1, MT4
[7] = tested on: MT4; test: Cytotoxicity, reducing the vaiability of mock-infected cells; assay type: functional; details: Homo sapiens
[8] = target: Human immunodeficiency virus type 1 reverse transcriptase (Human immunodeficiency virus 1, UniProt Q72547, K103N); test: Activity to inhibit HIV-1 Reverse transcriptase activity in K103N
Outline: (§2)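 Purified recombinant RT (wt or K103N mutant) assayed for RNA-dependent DNA polymerase activity. Buffer: 50 mM Tris-HCl pH 7.8, 80 mM KCl, 6 mM MgCl2, 1 mM DTT, 0.1 mg/mL BSA. Template:primer was poly(rC)-oligo(dG)12-18 at 0.5 OD260 unit/mL, with [3H]dGTP. Incubated 30 min at 37 °C; acid-insoluble radioactivity counted on glass-fibre filters. IC50 reported as mean of two experiments.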

[9] = tested on: MT-4 (Homo sapiens); test: Anti-HIV activity to protect MT-4 cells from cytopathogenicity induced by HIV-1 K103N-Y181C (MTT method); remark: listed apart in the source
[10] = target: Human immunodeficiency virus type 1 reverse transcriptase (Human immunodeficiency virus 1, UniProt Q72547); test: Activity to inhibit HIV-1 Reverse transcriptase activity in WT IIIB; outline: as §2
[11] = tested on: C8166; test: Anti-HIV activity to reduce the amount of p24 in C8166 cells infected with efavirenz resistance strain; assay type: functional, cell-based; details: Homo sapiens; outline: as §1

Row | Compound | EC90 [1] | Selectivity index [2] | EC50 [3] | EC50 [4] | EC90 [5] | EC50 [6] | CC50 [7] | IC50 [8] | EC50 [9] | IC50 [10] | EC90 [11]
1 | Cc1cccc(S(=O)(=O)c2c(C(N)=O)[nH]c3ccc(Cl)cc23)c1 | 5 nM | >200000 | 6 nM | 7000 nM | 260 nM | 1 nM | > 200000 nM | – | – | – | –
2 | Cc1ccccc1S(=O)(=O)c1c(C(N)=O)[nH]c2ccc(Cl)cc12 | 5 nM | >200000 | – | 10000 nM | 2600 nM | 1 nM | > 200000 nM | – | – | – | –
3 | Cc1ccc(S(=O)(=O)c2c(C(N)=O)[nH]c3ccc(Cl)cc23)cc1 | 10 nM | >66667 | 20 nM | – | – | 3 nM | > 200000 nM | > 5000 nM | > 100000 nM | 72 nM | –
4 | NC(=O)c1[nH]c2ccc(Cl)cc2c1S(=O)(=O)c1ccccc1 [L-737126] | 7 nM | 45000 | – | – | – | 1 nM | 45000 nM | > 5000 nM | – | 25 nM | 900 nM
